Measured values taken from PubChem BioAssay AID588760 (Johns Hopkins Ion Channel Center, 2011).
Activity calls are given as the source filed them.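 Rule for the calls: active = fitted dose response curve and peak inhibition of the Kir2.1 potassium channel above 30% at some dose; inactive = no dose response or no inhibition at any dose.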

molecular target: Inward rectifier potassium channel 2 (Mus musculus) (UniProt P35561); test: off-target blockade of inward rectifier Kir2.1 – cell-based, FluxOR thallium flux, CRC round 3, selectivity assay for KCNK9 inhibitor project, SAR follow-up (AID 588760); conditions: Kir2.1-expressing cells, 20 min; series mostly up to 30 µM
In short: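 Material: FluxOR-loaded Kir2.1 HEK293 cells | Times: 90 min dye load, 20 min compound, RT | Technique: Kinetic fluorescence of thallium-sensitive dye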

Sequence of Inward rectifier potassium channel 2 (Mus musculus) (P35561 whole entry, looked up): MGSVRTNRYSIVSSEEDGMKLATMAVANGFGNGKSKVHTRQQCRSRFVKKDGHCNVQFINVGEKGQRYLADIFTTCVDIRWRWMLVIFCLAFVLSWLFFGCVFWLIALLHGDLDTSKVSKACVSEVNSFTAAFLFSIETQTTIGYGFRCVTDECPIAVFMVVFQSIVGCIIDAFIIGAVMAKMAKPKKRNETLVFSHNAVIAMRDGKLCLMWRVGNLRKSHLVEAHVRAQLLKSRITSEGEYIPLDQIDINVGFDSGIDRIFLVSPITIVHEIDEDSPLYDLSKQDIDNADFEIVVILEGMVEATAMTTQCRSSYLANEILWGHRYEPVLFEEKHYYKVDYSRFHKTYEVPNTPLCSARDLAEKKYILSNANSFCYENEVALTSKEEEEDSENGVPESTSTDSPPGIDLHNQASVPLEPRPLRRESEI

outcome, inactive:
CC(c1cccc2ccccc12)n1c(-c2ccco2)n[nH]c1=S (stereo not drawn), COc1ccc(CCSc2nnc(-c3ccco3)n2C(C)C2CC3CCC2C3)cc1OC (stereo not drawn), CC(C1CC2CCC1C2)n1c(SCC#N)nnc1-c1cccs1 (stereo not drawn), CC(C1CC2CCC1C2)n1c(SCC(=O)c2ccccc2)nnc1-c1ccco1 (stereo not drawn), CC(C1CC2CCC1C2)n1c(-c2ccco2)n[nH]c1=S (stereo not drawn), CC(C1CC2CCC1C2)n1c(-c2ccco2)nnc1C(F)(F)F (stereo not drawn), CC(C1CC2CCC1C2)n1c(SCc2ccccc2)nnc1-c1ccco1 (stereo not drawn), CC(C1CC2CCC1C2)n1c(-c2cccc(F)c2)n[nH]c1=S (stereo not drawn), CC(C1CC2CCC1C2)n1c(SCC(=O)c2ccc3c(c2)OCO3)nnc1-c1ccco1 (stereo not drawn), COc1ccccc1C(=O)Nc1cccc(NC(=O)c2cccc3ccccc23)c1, CC(C)Oc1ccccc1C(=O)Nc1cccc(NC(=O)c2ccccc2OC(F)(F)F)c1, COc1cccc(C(=O)CSc2nnc(-c3ccco3)n2C(C)C2CC3CCC2C3)c1 (stereo not drawn), CC(C1CC2CCC1C2)n1c(-c2cccc(N(C)C)c2)n[nH]c1=S (stereo not drawn), CC(C1CC2CCC1C2)n1cnnc1-c1ccco1 (stereo not drawn), CC(C1CC2CCC1C2)n1c(SC(F)F)nnc1-c1ccco1 (stereo not drawn), CC(C1CC2CCC1C2)n1c(-c2ccc(N(C)C)cc2)n[nH]c1=S (stereo not drawn), S=c1[nH]nc(-c2ccco2)n1CC1CC2CCC1C2 (stereo not drawn), CC(CCC1CCCC1)n1c(-c2ccco2)n[nH]c1=S (stereo not drawn)
